Measurements as given in PMC4076525 (The Journal of General Physiology, 2014).
Changes are numbered by the printed parent chain. Names and notes keep the numbering of the source.

Tests used:
FepA = target: T1, FepA (Escherichia coli, UniProt P05825); details: ref Newton et al., 1999; Annamalai et al., 2004; cited from earlier work
T1 sequence (P05825 23-746): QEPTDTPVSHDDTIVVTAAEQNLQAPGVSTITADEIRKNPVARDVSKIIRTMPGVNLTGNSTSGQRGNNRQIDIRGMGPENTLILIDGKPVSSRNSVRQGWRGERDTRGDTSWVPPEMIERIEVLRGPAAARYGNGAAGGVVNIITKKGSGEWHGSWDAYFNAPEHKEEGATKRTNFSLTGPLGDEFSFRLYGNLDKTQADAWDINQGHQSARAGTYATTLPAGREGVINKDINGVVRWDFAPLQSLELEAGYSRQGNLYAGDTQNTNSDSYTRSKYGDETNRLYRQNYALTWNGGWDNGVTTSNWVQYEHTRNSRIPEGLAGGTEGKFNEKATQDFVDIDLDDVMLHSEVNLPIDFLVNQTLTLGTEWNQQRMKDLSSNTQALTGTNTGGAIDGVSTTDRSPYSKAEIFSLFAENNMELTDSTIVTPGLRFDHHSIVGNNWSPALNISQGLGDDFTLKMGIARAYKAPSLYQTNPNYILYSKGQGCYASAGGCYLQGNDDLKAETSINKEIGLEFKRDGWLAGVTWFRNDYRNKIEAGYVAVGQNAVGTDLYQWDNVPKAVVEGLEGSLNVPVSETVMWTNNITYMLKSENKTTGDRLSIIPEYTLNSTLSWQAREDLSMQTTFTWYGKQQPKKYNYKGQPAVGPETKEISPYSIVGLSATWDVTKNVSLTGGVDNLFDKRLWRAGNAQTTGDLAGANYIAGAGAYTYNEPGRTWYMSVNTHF

59FeEnt transport = assay type: cell-based, Escherichia coli; details: for 59FeEnt transport rate compared with wild-type FepA: before fluoresceination; for Vmax fold lower after fluoresceination: 59FeEnt uptake
How it was run: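 Cultures were grown in LB with antibiotics, then in iron-deficient MOPS medium to 10^9 cells/ml. Cells were assayed before and after labeling with 5 µM fluorescein-5-maleimide (pH 6.5 phosphate/NaCl buffer, 5 min, 37°C, β-mercaptoethanol stop). Uptake was measured in MOPS medium with 0.4% glucose at 37°C in 10-ml volumes. KM and Vmax came from an enzyme-kinetics equation fit per sample.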

[1] = Fluorescence recovery after FeEnt quenching; assay type: cell-based, Escherichia coli; details: after FM modification
[2] = Extent of FeEnt-induced quenching of FM fluorescence in live cells; assay type: cell-based, Escherichia coli; details: 10 nM FeEnt, 2.5 × 10^7 cells/ml, FM-labeled mutants
How it was run: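 Hosts were tonB+ ΔfepA or ΔtonB ΔfepA E. coli expressing plasmid-borne Cys-substituted FepA, grown in iron-deficient MOPS medium to late log. 10^10 cells were labeled with 5 µM fluorescein-5-maleimide in 50 mM Na2HPO4, 0.9% NaCl, pH 6.5, for 5 min at 37°C. Labeling was quenched with β-mercaptoethanol, and cells were resuspended in PBS with 0.4% glucose. FeEnt was added to 2.5 × 10^7 cells in 3 ml, stirred at 2°C, with emission read at 520 nm.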

[3] = Rapid-mixing stopped-flow FM quenching during FeEnt binding, live bacteria; parameters: species or system Escherichia coli; details: live bacteria expressing FepAT216C-FM
How it was run: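 Live, highly fluorescein-maleimide-labeled bacteria expressing the Cys-substituted FepA were rapid-mixed with FeEnt in a stopped-flow chamber, with emission quenching recorded at 520 nm. Rate constants, with standard errors, came from exponential decay fits (A(t) = A0e^−kt + offset). Half-times were calculated as −ln 0.5/k.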

[4] = Rapid-mixing stopped-flow FM quenching during FeEnt binding, OM fragments; parameters: species or system Escherichia coli; details: biphasic decay
[5] = 59FeEnt binding by cells expressing FepA Cys substitution mutants; parameters: species or system Escherichia coli; details: read-out: Binding >FM Kd, after modification with FM
How it was run: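 Cells were grown overnight at 37°C in LB with streptomycin (100 µg/ml) and chloramphenicol (20 µg/ml). They were subcultured 1% into iron-deficient MOPS medium and grown 5.5–6 h to 10^9 cells/ml, then labeled with 5 µM fluorescein-5-maleimide at pH 6.5 for 5 min at 37°C. Reactions were stopped with 100 mM β-mercaptoethanol. Binding ran at 0°C in 10-ml volumes, and Kd and capacity came from a bound-versus-total fit.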

O=C(N[C@H]1COC(=O)[C@@H](NC(=O)c2cccc([O-])c2[O-])COC(=O)[C@@H](NC(=O)c2cccc([O-])c2[O-])COC1=O)c1cccc([O-])c1[O-].[Fe+3] [FeEnt, ferric enterobactin]
FeEnt turnover number (FepA): ~0.03 s⁻¹

B1: A383C (protein, UniProt P05825 23-746, looked up, variant A383C)
Ferrienterobactin receptor: T1 sequence (P05825 23-746) with A383C
59FeEnt transport rate compared with wild-type FepA (59FeEnt transport): about half that rate
Increase of fluorescence recovery time compared with S271C-FM [1]: 10 fold

B2: A698C (protein, UniProt P05825 23-746, looked up, variant A698C)
Ferrienterobactin receptor: T1 sequence (P05825 23-746) with A698C
Quenching of FM emissions by FeEnt binding [2]: > 60%

B3: A322C-FM: FepA A322C labeled with fluorescein-5-maleimide (FM) (conjugate, UniProt P05825 23-746, looked up, variant A322C)
Ferrienterobactin receptor: T1 sequence (P05825 23-746) with A322C
modifications: fluorescein-5-maleimide label
Vmax fold lower after fluoresceination (59FeEnt transport): 3–10 fold
Quenching of FM emissions by FeEnt binding [2]: similarly quenched

B4: T550C (protein, UniProt P05825 23-746, looked up, variant T550C)
Ferrienterobactin receptor: T1 sequence (P05825 23-746) with T550C
Increase of fluorescence recovery time compared with S271C-FM [1]: 10 fold

B5: T216C (protein, UniProt P05825 23-746, looked up, variant T216C)
Ferrienterobactin receptor: T1 sequence (P05825 23-746) with T216C
k (SE), rate of FM quenching [3]: 1.08 (0.08) s^−1
Quenching of FM emissions by FeEnt binding [2]: > 60%

B6: S271C (protein, UniProt P05825 23-746, looked up, variant S271C)
Ferrienterobactin receptor: T1 sequence (P05825 23-746) with S271C
k (SE), second kinetic phase [4]: 0.31 (0.04) s^−1

B7: S490C-FM: FepA S490C labeled with fluorescein-5-maleimide (FM) (conjugate, UniProt P05825 23-746, looked up, variant S490C)
Ferrienterobactin receptor: T1 sequence (P05825 23-746) with S490C
modifications: fluorescein-5-maleimide label
Kd [5]: 90 nM
Vmax fold lower after fluoresceination (59FeEnt transport): 3–10 fold
Km (59FeEnt transport; read-out: Transport >FM KM, 59FeEnt, 37°C, after modification with FM): 0.057 µM
Quenching of FM emissions by FeEnt binding [2]: 30%

B8: S490C (protein, UniProt P05825 23-746, looked up, variant S490C)
Ferrienterobactin receptor: T1 sequence (P05825 23-746) with S490C
59FeEnt transport rate compared with wild-type FepA (59FeEnt transport): about half that rate
Increase of fluorescence recovery time compared with S271C-FM [1]: 10 fold
